Consider 16 compounds from ChEMBL document CHEMBL1135530, “Selective alpha4beta7 integrin antagonists and their potential as antiinflammatory agents” (J Med Chem, 2002).

Peptide text beside a SMILES is read from it.

Assay [1] is described as follows: Selectivity is the ratio of inhibitory concentrations at alpha4-beta1 integrin to alpha4-beta7 integrin.
Another assay deals with T1, Integrin alpha-4/beta-7 (Homo sapiens, UniProt P13612+P26010).
T1 sequence (P13612 whole entry): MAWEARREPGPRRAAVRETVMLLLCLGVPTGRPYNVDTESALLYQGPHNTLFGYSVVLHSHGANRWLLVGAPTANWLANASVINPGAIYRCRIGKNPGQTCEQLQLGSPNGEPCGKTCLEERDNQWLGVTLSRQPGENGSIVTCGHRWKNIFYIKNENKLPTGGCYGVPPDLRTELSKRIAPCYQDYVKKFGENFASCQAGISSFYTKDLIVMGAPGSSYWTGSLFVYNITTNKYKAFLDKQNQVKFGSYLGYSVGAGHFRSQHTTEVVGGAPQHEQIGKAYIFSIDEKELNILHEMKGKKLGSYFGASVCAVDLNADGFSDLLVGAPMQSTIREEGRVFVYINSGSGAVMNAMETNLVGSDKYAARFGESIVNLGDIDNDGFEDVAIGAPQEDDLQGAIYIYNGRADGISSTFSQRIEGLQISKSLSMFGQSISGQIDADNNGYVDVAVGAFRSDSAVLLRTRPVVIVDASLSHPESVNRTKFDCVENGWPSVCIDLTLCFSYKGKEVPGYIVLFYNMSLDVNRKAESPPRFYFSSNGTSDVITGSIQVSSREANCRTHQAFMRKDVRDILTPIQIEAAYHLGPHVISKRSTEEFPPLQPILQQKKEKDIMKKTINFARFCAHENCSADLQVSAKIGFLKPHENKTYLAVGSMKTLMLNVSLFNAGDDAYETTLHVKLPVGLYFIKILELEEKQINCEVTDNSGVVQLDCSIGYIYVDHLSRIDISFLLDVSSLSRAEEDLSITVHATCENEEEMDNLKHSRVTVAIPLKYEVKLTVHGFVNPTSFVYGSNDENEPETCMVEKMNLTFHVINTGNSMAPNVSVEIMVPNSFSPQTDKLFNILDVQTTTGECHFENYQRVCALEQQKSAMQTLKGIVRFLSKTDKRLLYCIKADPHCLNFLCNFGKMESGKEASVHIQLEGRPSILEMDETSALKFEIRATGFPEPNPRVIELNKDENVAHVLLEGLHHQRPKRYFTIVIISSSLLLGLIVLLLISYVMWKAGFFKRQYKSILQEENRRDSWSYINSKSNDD
T1 sequence (P26010 whole entry): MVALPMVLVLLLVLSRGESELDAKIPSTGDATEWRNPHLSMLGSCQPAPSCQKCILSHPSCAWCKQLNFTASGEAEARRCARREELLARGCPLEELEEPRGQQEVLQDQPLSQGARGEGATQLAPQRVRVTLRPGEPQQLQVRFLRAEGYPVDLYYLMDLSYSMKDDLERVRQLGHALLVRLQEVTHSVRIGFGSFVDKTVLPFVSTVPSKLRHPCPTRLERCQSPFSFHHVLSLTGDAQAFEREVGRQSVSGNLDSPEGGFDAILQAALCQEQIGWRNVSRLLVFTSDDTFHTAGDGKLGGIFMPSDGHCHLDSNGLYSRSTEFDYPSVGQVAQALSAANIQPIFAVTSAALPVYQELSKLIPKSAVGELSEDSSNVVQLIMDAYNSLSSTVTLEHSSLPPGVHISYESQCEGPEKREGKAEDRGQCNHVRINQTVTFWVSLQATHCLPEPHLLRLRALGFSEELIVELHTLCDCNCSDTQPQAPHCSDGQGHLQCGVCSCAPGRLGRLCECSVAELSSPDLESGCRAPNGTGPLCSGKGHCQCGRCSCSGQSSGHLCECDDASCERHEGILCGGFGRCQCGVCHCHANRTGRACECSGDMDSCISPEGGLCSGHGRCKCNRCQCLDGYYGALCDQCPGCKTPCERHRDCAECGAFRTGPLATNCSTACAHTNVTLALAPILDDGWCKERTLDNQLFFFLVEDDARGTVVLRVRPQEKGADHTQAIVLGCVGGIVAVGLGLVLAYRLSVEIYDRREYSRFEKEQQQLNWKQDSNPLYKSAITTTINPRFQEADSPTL
The assay can be described thus: Ability to block the alpha4-beta7 integrin-MAdCAM-1 binding interaction using a protein ELISA format. The assay is classed as protein-complex assay. Summed up: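 Plates coated overnight at 4 °C with anti-human α4 antibody 9F10 (2 µg/mL), blocked in Tris pH 7.5 buffer with 1 mM MnCl2, Tween-20 and 0.5% BSA, then loaded with α4β7 purified from transfected JY cells (2 µg/mL). Compounds (1 nM–200 µM final, triplicate) plus MAdCAM-1-Ig-HRP (1 µg/mL), 2 h room temperature. TMB read at 450 nm; IC50 at half-maximal absorbance.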
In general terms: In an ELISA, binding on a coated surface is turned into a signal by an enzyme label.

In a further assay the target is Integrin alpha-4/beta-1 (Homo sapiens, UniProt P05556+P13612). The assay can be described thus: Inhibitory concentration affording 50% inhibition of alpha4-beta1 integrin binding to VCAM-1, using ELISA assay. The assay is classed as protein-complex assay. Summed up: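 α4β1 extracted from Ramos cell membranes (lectin chromatography, gel filtration in 1% octylglucoside), with 1 mM MnCl2 throughout. Wells coated with 4 µg/mL recombinant soluble human VCAM-1 (5 N-terminal Ig domains, from CHO cells) and blocked with 1% BSA. Inhibitor and receptor 2 h at 37 °C in Tris pH 7.4. Bound receptor detected with anti-β1 mAb 2D4.6, then HRP anti-mouse and TMB at 450 nm. IC50 at half-maximal absorbance.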
Chain of Integrin alpha-4/beta-1 (P05556 whole entry, one chain of several, the tested form may be a part): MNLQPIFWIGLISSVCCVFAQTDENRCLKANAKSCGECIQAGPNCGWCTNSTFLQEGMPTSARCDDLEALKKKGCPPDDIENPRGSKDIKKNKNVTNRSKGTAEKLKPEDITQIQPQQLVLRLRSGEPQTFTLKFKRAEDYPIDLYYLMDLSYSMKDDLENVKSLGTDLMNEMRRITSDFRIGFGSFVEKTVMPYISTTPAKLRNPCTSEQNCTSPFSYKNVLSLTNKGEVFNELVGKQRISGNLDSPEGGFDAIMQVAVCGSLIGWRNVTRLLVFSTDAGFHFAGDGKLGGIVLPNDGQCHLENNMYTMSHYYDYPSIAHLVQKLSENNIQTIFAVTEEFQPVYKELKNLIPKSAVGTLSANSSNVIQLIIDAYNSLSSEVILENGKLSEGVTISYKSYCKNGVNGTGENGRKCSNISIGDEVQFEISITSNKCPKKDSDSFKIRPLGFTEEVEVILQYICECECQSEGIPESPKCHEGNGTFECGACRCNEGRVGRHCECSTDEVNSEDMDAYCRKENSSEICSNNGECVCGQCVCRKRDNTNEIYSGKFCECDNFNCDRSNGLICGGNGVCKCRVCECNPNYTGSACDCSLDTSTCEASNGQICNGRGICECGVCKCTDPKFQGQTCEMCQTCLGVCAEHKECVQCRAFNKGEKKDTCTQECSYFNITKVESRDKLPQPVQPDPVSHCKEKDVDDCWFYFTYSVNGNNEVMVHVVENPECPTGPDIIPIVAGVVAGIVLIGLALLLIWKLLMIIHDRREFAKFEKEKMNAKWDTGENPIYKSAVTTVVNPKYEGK

Assay [2] has as its target Integrin alpha-IIb/beta-3 (Homo sapiens, UniProt P05106+P08514). The assay can be described thus: Inhibition of alpha IIb beta3 integrin binding to fibrinogen. It counts as protein-complex assay.
Assay [3] concerns the target Intercellular adhesion molecule (ICAM-1), Integrin alpha-L/beta-2 (Homo sapiens, UniProt P05107+P05362+P20701). Briefly: Ability to block alphaL-beta2 integrin binding to ICAM-1. It counts as protein-complex assay.
The target in a further assay is Integrin alpha-5/beta-1 (Homo sapiens, UniProt P05556+P08648). The assay can be described thus: Ability to block the alpha5-beta1 integrin binding to fibronectin. The assay is classed as protein-complex assay.
Chain of Integrin alpha-5/beta-1 (P05556 21-798 limits assumed): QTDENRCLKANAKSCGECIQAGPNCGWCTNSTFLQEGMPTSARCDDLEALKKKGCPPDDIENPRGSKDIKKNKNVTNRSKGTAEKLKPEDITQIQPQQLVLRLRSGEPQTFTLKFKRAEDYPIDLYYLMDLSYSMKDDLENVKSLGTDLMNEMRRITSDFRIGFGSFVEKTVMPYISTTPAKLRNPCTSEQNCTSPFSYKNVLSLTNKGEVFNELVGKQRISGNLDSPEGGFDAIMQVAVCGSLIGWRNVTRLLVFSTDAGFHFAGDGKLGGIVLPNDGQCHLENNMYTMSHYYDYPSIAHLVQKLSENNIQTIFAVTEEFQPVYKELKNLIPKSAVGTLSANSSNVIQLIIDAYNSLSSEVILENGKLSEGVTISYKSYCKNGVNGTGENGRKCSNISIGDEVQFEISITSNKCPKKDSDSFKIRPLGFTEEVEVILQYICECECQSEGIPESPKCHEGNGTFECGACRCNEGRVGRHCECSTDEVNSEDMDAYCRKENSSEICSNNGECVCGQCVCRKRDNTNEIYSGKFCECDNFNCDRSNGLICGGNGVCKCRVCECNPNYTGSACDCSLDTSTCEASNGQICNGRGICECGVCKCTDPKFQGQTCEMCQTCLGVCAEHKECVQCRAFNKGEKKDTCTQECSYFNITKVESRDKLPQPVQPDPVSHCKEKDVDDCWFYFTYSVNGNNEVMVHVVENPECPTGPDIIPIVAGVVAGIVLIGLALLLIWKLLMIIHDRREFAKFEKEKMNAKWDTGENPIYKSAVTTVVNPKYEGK
Chain of Integrin alpha-5/beta-1 (P08648 42-894 limits assumed): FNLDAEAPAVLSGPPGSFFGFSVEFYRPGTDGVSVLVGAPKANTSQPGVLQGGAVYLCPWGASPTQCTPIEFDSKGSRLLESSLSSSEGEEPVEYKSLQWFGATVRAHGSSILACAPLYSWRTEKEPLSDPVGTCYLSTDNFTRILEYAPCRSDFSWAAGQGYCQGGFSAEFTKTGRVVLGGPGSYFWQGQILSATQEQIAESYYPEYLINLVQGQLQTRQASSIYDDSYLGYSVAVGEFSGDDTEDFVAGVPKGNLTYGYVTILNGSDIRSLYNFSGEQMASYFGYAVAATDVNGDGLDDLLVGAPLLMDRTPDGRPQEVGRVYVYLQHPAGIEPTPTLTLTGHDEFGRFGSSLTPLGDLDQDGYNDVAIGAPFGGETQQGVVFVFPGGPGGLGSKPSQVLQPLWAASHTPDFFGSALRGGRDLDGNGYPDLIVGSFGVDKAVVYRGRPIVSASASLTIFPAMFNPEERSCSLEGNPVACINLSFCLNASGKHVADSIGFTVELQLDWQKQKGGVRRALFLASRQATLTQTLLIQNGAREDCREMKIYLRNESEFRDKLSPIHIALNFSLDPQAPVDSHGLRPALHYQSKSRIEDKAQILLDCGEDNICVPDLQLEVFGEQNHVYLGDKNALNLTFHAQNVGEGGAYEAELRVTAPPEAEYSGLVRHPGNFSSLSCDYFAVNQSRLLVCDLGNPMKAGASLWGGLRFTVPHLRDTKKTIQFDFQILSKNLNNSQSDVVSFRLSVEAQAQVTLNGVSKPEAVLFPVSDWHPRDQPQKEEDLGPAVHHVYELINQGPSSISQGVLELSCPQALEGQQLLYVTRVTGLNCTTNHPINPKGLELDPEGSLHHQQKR
Chain of Integrin alpha-5/beta-1 (P08648 895-1049 limits assumed): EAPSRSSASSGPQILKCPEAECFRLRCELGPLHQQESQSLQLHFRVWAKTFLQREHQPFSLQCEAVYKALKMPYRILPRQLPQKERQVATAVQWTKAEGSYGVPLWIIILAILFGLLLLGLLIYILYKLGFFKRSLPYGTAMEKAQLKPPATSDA
For the next assay, the target named is Integrin alpha-V/beta-3 (Homo sapiens, UniProt P05106+P06756). The assay can be described thus: Ability to block the alphaV-beta3 integrin binding to vitronectin. The assay is classed as protein-complex assay.

For orientation: IC50 means the concentration needed to halve the response being measured.

Chain of Integrin alpha-IIb/beta-3 (P05106 27-788 limits assumed): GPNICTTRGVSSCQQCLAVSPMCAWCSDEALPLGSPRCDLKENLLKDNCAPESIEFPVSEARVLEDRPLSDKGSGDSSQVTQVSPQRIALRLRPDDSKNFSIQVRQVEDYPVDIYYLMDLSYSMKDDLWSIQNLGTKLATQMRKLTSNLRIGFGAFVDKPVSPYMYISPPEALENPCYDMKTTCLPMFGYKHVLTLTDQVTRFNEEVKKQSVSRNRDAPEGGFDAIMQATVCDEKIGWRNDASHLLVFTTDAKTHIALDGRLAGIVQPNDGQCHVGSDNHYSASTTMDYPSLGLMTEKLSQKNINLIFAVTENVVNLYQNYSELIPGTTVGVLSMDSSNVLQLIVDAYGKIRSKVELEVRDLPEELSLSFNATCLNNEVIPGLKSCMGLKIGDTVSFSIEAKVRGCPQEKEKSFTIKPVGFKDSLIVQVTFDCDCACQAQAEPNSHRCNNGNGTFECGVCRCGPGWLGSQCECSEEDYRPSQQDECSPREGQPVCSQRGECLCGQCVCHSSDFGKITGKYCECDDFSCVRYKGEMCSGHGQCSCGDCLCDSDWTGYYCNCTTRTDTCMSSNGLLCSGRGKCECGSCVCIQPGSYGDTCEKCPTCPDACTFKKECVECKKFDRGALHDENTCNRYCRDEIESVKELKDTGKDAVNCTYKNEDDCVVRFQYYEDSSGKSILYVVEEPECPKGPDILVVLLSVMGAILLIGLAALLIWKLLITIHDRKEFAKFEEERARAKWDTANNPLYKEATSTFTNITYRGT
Chain of Integrin alpha-IIb/beta-3 (P08514 32-887 limits assumed): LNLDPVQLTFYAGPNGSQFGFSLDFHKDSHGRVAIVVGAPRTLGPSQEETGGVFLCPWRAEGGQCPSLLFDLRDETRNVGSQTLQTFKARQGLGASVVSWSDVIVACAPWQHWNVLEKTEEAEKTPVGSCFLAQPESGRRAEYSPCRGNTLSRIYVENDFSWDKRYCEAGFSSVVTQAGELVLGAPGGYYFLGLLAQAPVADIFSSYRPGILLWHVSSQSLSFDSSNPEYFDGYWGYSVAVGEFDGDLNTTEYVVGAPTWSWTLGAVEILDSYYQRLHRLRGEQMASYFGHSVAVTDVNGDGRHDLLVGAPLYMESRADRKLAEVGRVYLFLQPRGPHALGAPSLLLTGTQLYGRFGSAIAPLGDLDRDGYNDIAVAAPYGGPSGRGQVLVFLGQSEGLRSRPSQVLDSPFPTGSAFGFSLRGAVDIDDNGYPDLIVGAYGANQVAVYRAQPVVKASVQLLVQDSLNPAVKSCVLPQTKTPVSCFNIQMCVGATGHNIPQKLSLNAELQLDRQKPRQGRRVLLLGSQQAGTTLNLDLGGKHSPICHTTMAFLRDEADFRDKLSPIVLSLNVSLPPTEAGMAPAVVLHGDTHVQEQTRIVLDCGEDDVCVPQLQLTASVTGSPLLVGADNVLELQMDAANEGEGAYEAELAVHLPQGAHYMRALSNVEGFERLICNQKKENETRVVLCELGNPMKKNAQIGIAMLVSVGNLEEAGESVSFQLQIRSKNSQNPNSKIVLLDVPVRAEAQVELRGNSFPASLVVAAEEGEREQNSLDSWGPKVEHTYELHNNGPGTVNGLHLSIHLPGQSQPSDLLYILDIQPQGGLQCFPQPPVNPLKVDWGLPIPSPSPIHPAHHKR
Chain of Integrin alpha-IIb/beta-3 (P08514 891-1039 limits assumed): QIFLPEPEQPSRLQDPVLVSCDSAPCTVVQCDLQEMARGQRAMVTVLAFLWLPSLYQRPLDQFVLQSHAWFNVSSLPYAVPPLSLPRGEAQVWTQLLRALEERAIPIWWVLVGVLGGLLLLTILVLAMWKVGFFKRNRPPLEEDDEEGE

For the compound `CC(C)C[C@H]1NC(=O)[C@H](C(C)C)NC(=O)[C@@H](CC(=O)O)NC(=O)[C@H](CO)NC(=O)[C@@H](CCCN=C(N)N)NC(=O)[C@H](N)CSSC[C@H](C(N)=O)NC1=O`, the Ratio in assay [1] amounted to 15.5. The same measure, in the same setting: the same measure for `CC(C)C[C@@H]1NC(=O)[C@@H](CCCN=C(N)N)NC(=O)[C@H](N)CSSC[C@H](C(N)=O)NC(=O)[C@@H](CC(C)C)NC(=O)[C@H]([C@@H](C)O)NC(=O)[C@@H](CC(=O)O)NC1=O`: 0.42. Regarding `CC(C)C[C@H]1NC(=O)[C@@H]([C@@H](C)O)NC(=O)[C@@H](CC(=O)O)NC(=O)[C@H](CO)NC(=O)[C@@H](CCCN=C(N)N)NC(=O)[C@H](N)CSSC[C@H](C(N)=O)NC1=O`, the Ratio in assay [1] turned out to be 2.5. Also, the IC50 stood at 7.9 µM on Integrin alpha-4/beta-7 and 20 µM at Integrin alpha-4/beta-1.

Regarding `CC(C)C[C@H]1NC(=O)[C@H]([C@@H](C)O)NC(=O)[C@@H](CC(N)=O)NC(=O)[C@H](CO)NC(=O)[C@@H](CCCN=C(N)N)NC(=O)[C@H](N)CSSC[C@H](C(N)=O)NC1=O`, the Ratio in assay [1] was 0.5. Still for that read-out and setting: the same measure for `CC(C)C[C@H]1NC(=O)[C@H]([C@@H](C)O)NC(=O)[C@@H](CC(=O)O)NC(=O)[C@H](CO)NC(=O)[C@@H](Cc2c[nH]cn2)NC(=O)[C@H](N)CSSC[C@H](C(N)=O)NC1=O`: 2.8; for `C[C@@H](O)[C@@H]1NC(=O)[C@@H](CC(=O)O)NC(=O)[C@H](CO)NC(=O)[C@@H](CCCN=C(N)N)NC(=O)[C@H](N)CSSC[C@H](C(N)=O)NC(=O)[C@H]2CCCN2C1=O`: 0.9. Turning to `CC(C)C[C@H]1NC(=O)[C@H]([C@H](C)O)NC(=O)[C@@H](CC(=O)O)NC(=O)[C@@H](CO)NC(=O)[C@@H](CCCN=C(N)N)NC(=O)[C@H](N)CSSC[C@H](C(N)=O)NC1=O`, in assay [1], the Ratio was above 2.3. In addition, the IC50 at Integrin alpha-4/beta-7 was 43 µM; on Integrin alpha-4/beta-1 it was above 100 µM.

For the compound `CC(C)C[C@H]1NC(=O)[C@H]([C@@H](C)O)NC(=O)[C@@H](CC(=O)O)NC(=O)[C@H](CO)NC(=O)[C@@H](CCCN=C(N)N)NC(=O)[C@H](N)CSSC[C@H](C(=O)O)NC1=O`, the Ratio in assay [1] was 3.1. Turning to `CC(C)C[C@H]1NC(=O)[C@H]([C@@H](C)O)NC(=O)[C@@H](CC(N)=O)NC(=O)[C@H](CO)NC(=O)[C@@H](CCCN=C(N)N)NC(=O)[C@H](N)CSSC[C@H](C(=O)O)NC1=O`, the Ratio in assay [1] turned out to be 0.06.

In the case of `CC(C)C[C@H]1NC(=O)[C@H]([C@@H](C)O)NC(=O)[C@@H](CC(=O)O)NC(=O)[C@H](CO)NC(=O)[C@@H](Cc2ccccc2)NC(=O)[C@H](N)CSSC[C@H](C(N)=O)NC1=O`, the Ratio in assay [1] stood at 0.09. Same read-out and setting: under `CC(C)C[C@H]1NC(=O)[C@H]([C@@H](C)O)NC(=O)[C@@H](CC(=O)O)NC(=O)[C@H]([C@@H](C)O)NC(=O)[C@@H](CCCN=C(N)N)NC(=O)[C@H](N)CSSC[C@H](C(N)=O)NC1=O` stands 3.5. For `CC(C)C[C@@H]1NC(=O)[C@H]([C@@H](C)O)NC(=O)[C@H](CC(=O)O)NC(=O)[C@H](CO)NC(=O)[C@H](CCCN=C(N)N)NC(=O)[C@@H](N)CSSC[C@@H](C(=O)NCC(=O)N[C@@H](CCC(=O)O)C(N)=O)NC1=O` (HELM PEPTIDE1{C.R.S.D.T.L.C.G.E.[am]}$PEPTIDE1,PEPTIDE1,1:R3-7:R3$$$V2.0), the IC50 in assay [2] is above 25 µM; in assay [3] it was above 100 µM; on Integrin alpha-4/beta-7, 0.03 µM; on Integrin alpha-4/beta-1 it was 1.1 µM; on Integrin alpha-5/beta-1, 6.1 µM; on Integrin alpha-V/beta-3, 1 µM. Consider `CC[C@H](C)[C@@H]1NC(=O)[C@@H](CCCN=C(N)N)NC(=O)[C@H](N)CSSC[C@H](C(N)=O)NC(=O)[C@@H](CC(C)C)NC(=O)[C@H]([C@@H](C)O)NC(=O)[C@@H](CC(=O)O)NC1=O`, for which the Ratio in assay [1] came to 0.06. With `CSCC[C@@H]1NC(=O)[C@@H](CCCN=C(N)N)NC(=O)[C@H](N)CSSC[C@H](C(N)=O)NC(=O)[C@@H](CC(C)C)NC(=O)[C@H]([C@@H](C)O)NC(=O)[C@@H](CC(=O)O)NC1=O`, the Ratio in assay [1] is 1.5.

For `CC(C)C[C@H]1NC(=O)[C@H](CO)NC(=O)[C@@H](CC(=O)O)NC(=O)[C@H](CO)NC(=O)[C@@H](CCCN=C(N)N)NC(=O)[C@H](N)CSSC[C@H](C(N)=O)NC1=O`, in assay [1], the Ratio was 48. As to `CC(C)C[C@H]1NC(=O)[C@H]([C@@H](C)O)NC(=O)[C@@H](CC(=O)O)NC(=O)[C@H](CO)NC(=O)[C@@H](CCCN=C(N)N)NC(=O)[C@H](N)CSSC[C@H](C(N)=O)NC1=O`, in assay [1], the Ratio stood at 35.
